What was measured:
[1] = test system: Liver; test: Drug level in liver of diet-induced obese C57BL6 mouse at 20 mg/kg, po BID; type: ADME, organism-based; parameters: dose 20 mg/kg, route oral; conditions: in vivo, read-out: Drug uptake
In short: (§1)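 eDIO mice were dosed orally for 4 weeks, either 20 mg/kg bid or 5 mg/kg qd. Liver, Harderian gland and skin were taken at trough at study termination, and compound concentration was measured by LC-MS.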

[2] = Drug uptake in liver of female rhesus monkey at 5 mg/kg, po measured 6 hrs post dose; type: ADME, organism-based, Macaca mulatta; parameters: dose 5 mg/kg, route oral; conditions: in vivo
[3] = Drug uptake in eye of C57BL6 mouse at 10 mg/kg, po measured 6 hrs post dose; type: ADME, organism-based; parameters: dose 10 mg/kg, route oral; conditions: in vivo
[4] = Drug uptake in eye of Sprague-Dawley rat at 10 mg/kg, po measured 6 hrs post dose; type: ADME, organism-based; parameters: dose 10 mg/kg, route oral; conditions: in vivo
[5] = test system: Liver; test: Drug uptake in liver of Beagle dog at 5 mg/kg, po measured 6 hrs post dose; type: ADME, organism-based, Canis lupus familiaris; parameters: dose 5 mg/kg, route oral; conditions: in vivo
[6] = Drug uptake in skin of female rhesus monkey at 5 mg/kg, po measured 6 hrs post dose; type: ADME, organism-based, Macaca mulatta, Zone of skin; parameters: dose 5 mg/kg, route oral; conditions: in vivo
[7] = Oral bioavailability in rat; type: ADME, organism-based; conditions: in vivo
[8] = test system: Mus musculus; test: Toxicity in diet-induced obese C57BL6 mouse assessed as reduction in food intake at 20 to 60 mg/kg, po BID; type: organism-based; parameters: dose 20-60 mg/kg, route oral; conditions: in vivo
In short: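 Obese male C57/Bl6 mice after at least 18 weeks of high fat diet and a 7-day vehicle run-in, randomized by body weight. Dosed orally at 20 or 60 mg/kg bid for 28 days (n = 8–10/group). Food consumption monitored twice weekly.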

[9] = test system: Mus musculus; test: Antidiabetic activity in po dosed diet-induced obese fasted C57BL6 mouse assessed as increase in glucose clearance administered 1 hr before glucose challenge measured 12 hrs thereafter by OGTT; type: functional; conditions: in the assay text read “2 hrs” for “12 hrs”
In short: (§2)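 Male C57/Bl6 mice were kept on a high fat diet for at least 14 weeks from 6 weeks of age, then fasted 16 h. Compound was given orally 1 h before a 2 g/kg oral glucose load.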

[10] = test system: Zone of skin; test: Drug uptake in skin of C57BL6 mouse at 10 mg/kg, po measured 6 hrs post dose; type: ADME, organism-based; parameters: dose 10 mg/kg, route oral; conditions: in vivo
[11] = Drug uptake in eye of Beagle dog at 5 mg/kg, po measured 6 hrs post dose; type: ADME, organism-based, Canis lupus familiaris; parameters: dose 5 mg/kg, route oral; conditions: in vivo
[12] = Drug uptake in eye of female rhesus monkey at 5 mg/kg, po measured 6 hrs post dose; type: ADME, organism-based, Macaca mulatta; parameters: dose 5 mg/kg, route oral; conditions: in vivo
[13] = test system: Mus musculus; test: Toxicity in diet-induced obese C57BL6 mouse assessed as adverse effect in skin at 20 to 60 mg/kg, po BID measured within 4 weeks; type: organism-based; parameters: dose 20-60 mg/kg, route oral; conditions: in vivo, 672 h
In short: (§3)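 Male C57/Bl6 mice on high fat diet for at least 18 weeks from 6 weeks of age. Given 7 days vehicle run-in (1% methocel bid), then randomized by body weight and dosed orally at 20 or 60 mg/kg bid for 28 days (n = 8–10/group). Skin (hair loss/lesion) and eye (squint to closure) scored 0–3 twice weekly.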

[14] = test system: Zone of skin; test: Drug uptake in skin of Sprague-Dawley rat at 10 mg/kg, po measured 6 hrs post dose; type: ADME, organism-based; parameters: dose 10 mg/kg, route oral; conditions: in vivo
[15] = test system: Liver; test: Drug uptake in liver of Sprague-Dawley rat at 10 mg/kg, po measured 6 hrs post dose; type: ADME, organism-based; parameters: dose 10 mg/kg, route oral; conditions: in vivo
[16] = target: T1, Acyl-CoA desaturase 1 (Rattus norvegicus, UniProt P07308); test: Inhibition of SCD-1 activity in Sprague-Dawley rat Hepatocytes expressing organic anion transporting polypeptides assessed as reduction in [I-14C] […] desaturation by scintillation counting; type: cell-based, Hepatocyte
T1 sequence (P07308 whole entry): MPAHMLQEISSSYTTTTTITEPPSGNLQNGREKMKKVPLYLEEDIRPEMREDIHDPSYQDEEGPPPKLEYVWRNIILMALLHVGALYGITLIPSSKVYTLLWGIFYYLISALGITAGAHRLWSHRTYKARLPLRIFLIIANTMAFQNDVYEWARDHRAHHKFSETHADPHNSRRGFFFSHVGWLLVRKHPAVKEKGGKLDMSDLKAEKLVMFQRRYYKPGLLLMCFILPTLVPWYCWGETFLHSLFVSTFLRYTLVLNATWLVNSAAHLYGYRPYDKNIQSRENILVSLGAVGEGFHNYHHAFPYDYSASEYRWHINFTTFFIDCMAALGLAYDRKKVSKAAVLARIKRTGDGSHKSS
In short: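 Rat hepatocytes (4 × 10^6 cells/mL) were preincubated with compound for 15 min at 37 °C/5% CO2. 14C-stearic acid (final 0.5 μCi/mL) was then added for 1 h with shaking. Cells were washed, hydrolyzed in 2N NaOH at 75 °C for 1 h, acidified and extracted. Radiolabeled oleic and stearic acids were quantified by HPLC with flow scintillation detection. Mean of at least n = 3.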

[17] = Oral bioavailability in dog; type: ADME, organism-based, Canis lupus familiaris; conditions: in vivo
[18] = test system: Liver; test: Drug uptake in liver of C57BL6 mouse at 10 mg/kg, po measured 6 hrs post dose; type: ADME, organism-based; parameters: dose 10 mg/kg, route oral; conditions: in vivo
[19] = test system: Mus musculus; test: Antidiabetic activity in diet-induced obese C57BL6 mouse assessed as reduction in glucose AUC at 7 to 10 mg/kg, po administered 1 hr before oral glucose administration measured 2 hrs thereafter; type: functional; conditions: dose mg/kg 7-10
[20] = Drug level in harderian gland of diet-induced obese C57BL6 mouse at 20 mg/kg, po BID; type: ADME, organism-based; parameters: dose 20 mg/kg, route oral; conditions: in vivo, read-out: Drug uptake; in short: as §1
[21] = Drug uptake in skin of Beagle dog at 5 mg/kg, po measured 6 hrs post dose; type: ADME, organism-based, Canis lupus familiaris, Zone of skin; parameters: dose 5 mg/kg, route oral; conditions: in vivo
[22] = test system: Mus musculus; test: Antidiabetic activity in diet-induced obese C57BL6 mouse assessed as reduction in glucose AUC at 3 to 7 mg/kg, po administered 1 hr before oral glucose administration measured 2 hrs thereafter; type: functional; conditions: dose mg/kg 3-7
[23] = test system: Mus musculus; test: Antidiabetic activity in diet-induced obese C57BL6 mouse assessed as reduction in glucose AUC at 7 to 30 mg/kg, po administered 1 hr before oral glucose administration measured 2 hrs thereafter; type: functional; conditions: dose mg/kg 7-30; in short: as §2
[24] = Oral bioavailability in mouse; type: ADME, organism-based; conditions: in vivo
In short: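 Fasted male C57BL6 mice given 2 mg/kg IV and 10 mg/kg PO. Plasma drug levels measured by LC-MS/MS, mean of n = 3 animals, and PK parameters derived from these.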

[25] = Apparent permeability across pig LLC-PK1 cells; type: ADME, cell-based, Sus scrofa
[26] = test system: Mus musculus; test: Antidiabetic activity in diet-induced obese C57BL6 mouse assessed as reduction in body weight gain at 60 mg/kg, po BID; type: functional; parameters: scale not given: the % may be the effect or the level left
In short: (§4)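 Male C57/Bl6 mice were fed a high fat diet for at least 18 weeks from 6 weeks of age, then given vehicle (1% methocel, bid) for 7 days and randomized by body weight. Oral dosing (qd or bid) ran for 28 days, with n = 8–10/group. Body weight, food intake and skin/eye scores were recorded twice weekly.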

[27] = test system: Mus musculus; test: Inhibition of SCD activity in liver of diet-induced obese C57BL6 mouse assessed as reduction in desaturation induces at 20 mg/kg, po BID administered for 4 weeks; type: functional; conditions: 672 h
[28] = test system: Mus musculus; test: Antidiabetic activity in diet-induced obese C57BL6 mouse assessed as reduction in body weight gain at 20 mg/kg, po BID; type: functional; parameters: scale not given: the % may be the effect or the level left; in short: as §4
[29] = target: T1, Acyl-CoA desaturase 1; test: Inhibition of rat SCD-1
[30] = test system: Mus musculus; test: Toxicity in diet-induced obese C57BL6 mouse assessed as adverse effect in eye at 20 to 60 mg/kg, po BID measured within 4 weeks; type: organism-based; parameters: dose 20-60 mg/kg, route oral; conditions: in vivo, 672 h; in short: as §3
[31] = target: T1, Acyl-CoA desaturase 1; test: Inhibition of SCD-1 activity in Sprague-Dawley rat microsome assessed as reduction in [I-14C] stearoyl CoA desaturation by scintillation counting; type: microsomes

With O=C(O)Cn1nnc(-c2cc(N3CCC(Oc4cc(F)ccc4Br)CC3)no2)n1 [MK-8245] the concentration [1] was 5000 nM, the Drug uptake [2] was “Active” and the Drug uptake [3] was “Active”. The Drug uptake [4] was “Active”, the Drug uptake [5] was “Active” and the Drug uptake [6] was “Active”. For the same molecule, the bioavailability [7] was 28%, the Activity [8] was “Non-toxic” and the ED50 [9] was 7 mg/kg. The Drug uptake [10] was “Active”, the Drug uptake [11] was “Active” and the Drug uptake [12] was “Active”. The Activity [13] was “Non-toxic”, the Drug uptake [14] was “Active” and the Drug uptake [15] was “Active”. For the same molecule, the IC50 [16] was 68 nM, the bioavailability [17] was 40% and the Drug uptake [18] was “Active”. The “inhibition (INH)” value [19] was 60%, the concentration [20] was 900 nM and the Drug uptake [21] was “Active”. The “inhibition (INH)” value [22] was 36%, the “inhibition (INH)” value [23] was 89% and the bioavailability [24] was 12%. The Papp [25] was 3.8 ×10⁻⁶ cm/s, the Activity [26] was 5% and the inhibition in vivo at 20 mg/kg [27] was 63%. The Activity [28] was 5%, the IC50 [29] was 3 nM and the Activity [30] was “Non-toxic”. The IC50 [31] was 3 nM.

— ChEMBL document CHEMBL2150952 (J Med Chem, 2011)
